Laboratory results as given in ChEMBL document CHEMBL3044677, “Metabolism and metabolites of dithiocarbamates in the plant pathogenic fungus Leptosphaeria maculans” (J Agric Food Chem, 2012).
The source made the active and inactive calls. The rule behind the calls is not given here.

Key:
Plenodomus lingam [1] = test: Antifungal activity against Leptosphaeria maculans isolate BJ-125/UAMH-9410 assessed as mycelial growth inhibition at 0.5 mM incubated under constant light for 5 days by mycelial radial growth bioassay; assay type: functional; conditions: isolate BJ-125/UAMH-9410, 120 h, read-out: GI
In short: (§1)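 Mycelial radial growth assay. L. maculans (BJ125 or UAMH-9410) was grown on V8 agar. A 4 mm plug cut from 7-day-old V8 plates was placed upside down at the centre of PDA wells (33 mm) containing compound dissolved in CH3CN. Controls held 1% CH3CN in PDA. Plates were incubated under constant light for 5 days. Mycelial diameter was measured, and % inhibition = 100 − [(amended/control diameter) × 100]. Triplicate, at least twice; mean ± SD.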

Plenodomus lingam [2] = test: Antifungal activity against Leptosphaeria maculans isolate BJ-125/UAMH-9410 assessed as mycelial growth inhibition at 0.2 mM incubated under constant light for 5 days by mycelial radial growth bioassay; assay type: functional; conditions: isolate BJ-125/UAMH-9410, 120 h, read-out: GI; in short: as §1
Plenodomus lingam [3] = test: Antifungal activity against Leptosphaeria maculans isolate BJ-125/UAMH-9410 assessed as mycelial growth inhibition at 0.1 mM incubated under constant light for 5 days by mycelial radial growth bioassay; assay type: functional; conditions: for inhibition of growth at 100 µM: isolate BJ-125/UAMH-9410, 120 h, read-out: GI; in short: as §1
[4] = Drug metabolism in Leptosphaeria maculans isolate BJ-125 assessed as drug recovery at 0.10 mM after 24 hr by HPLC analysis; assay type: ADME, organism-based; conditions: plenodomus lingam, Leptosphaeria maculans isolate BJ-125 (fungus); read-out: Drug recovery
In short: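 Minimal medium (50 mL) was inoculated with isolate BJ-125 spores (106/mL) and shaken at 120 rpm, 23 °C, under constant light. After 2 days, compound in CH3CN was added (final 0.10 mM), also to noninoculated medium as a stability control. Broth samples taken up to 72 h were extracted with EtOAc and quantified by HPLC-DAD against calibration curves; basified broth was extracted with CHCl3/MeOH for amines. At least three independent experiments ± SD.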

SMILES | inhibition of growth at 500 µM (Plenodomus lingam [1]) [%] | inhibition of growth at 200 µM (Plenodomus lingam [2]) [%] | inhibition of growth at 100 µM (Plenodomus lingam [3]) [%] | growth inhibition (GI) (Plenodomus lingam [3]) | remaining at 24 h, 100 µM [4] [%]
OCCCc1c[nH]c2ccccc12 | 18 | 14 | 7 |  | 
CC(=O)NCCc1c[nH]c2ccccc12 [NB-ACETYLTRYPTAMINE] | 15 | 7 |  | inactive | 
CC(=O)NCCCc1c[nH]c2ccccc12 | 24 | 13 | 10 |  | 
c1ccc2[nH]cnc2c1 [BENZIMIDAZOLE] | 35 | 20 | 11 |  | 
NCCc1c[nH]c2ccccc12 [TRYPTAMINE] | 28 | 15 | 12 |  | 
CC(=O)NCc1cc2ccccc2[nH]1 | 33 | 18 | 7 |  | 
CSC(=S)NCc1c[nH]c2ccccc12 [BRASSININ] | 55 | 21 | 10 |  | < 5
COn1c(CN)cc2ccccc21 | 19 | 8 |  | inactive | 
OCCc1c[nH]c2ccccc12 [TRYPTOPHOL] | 29 | 16 |  | inactive | 
CSC(=S)NCCc1c[nH]c2ccccc12 [METHYL TRYPTAMINEDITHIOCARBAMATE] | 100 | 71 | 43 |  | 55
CSC(=S)OCCCc1c[nH]c2ccccc12 | 31 | 18 | 5 |  | 
CC(=O)NCc1ccc(-c2ccccc2)cc1 | 30 | 17 | 9 |  | 
NCCCc1c[nH]c2ccccc12 | 27 | 14 |  | inactive | 
NCc1cc2ccccc2[nH]1 [2-INDOLYLMETHANAMINE] | 33 | 19 |  | inactive | 
CSC(=S)NCc1cc2ccccc2[nH]1 [ISOBRASSININ] | 43 | 22 | 13 |  | < 5
COn1c(CNC(C)=O)cc2ccccc21 | 15 | 11 | 4 |  | 
CSC(=S)OCCc1c[nH]c2ccccc12 [METHYL TRYPTOPHOLDITHIOCARBAMATE] | 32 | 15 | 7 |  | 15
CSC(=S)NCc1ccc(-c2ccccc2)cc1 | 46 | 32 | 14 |  | < 5
CS/C(S)=N/CCCc1c[nH]c2ccccc12 | 67 | 46 | 21 |  | 37
COn1c(CNC(=S)SC)cc2ccccc21 [1-METHOXYISOBRASSININ] | 34 | 15 | 7 |  | 47
